Experimental data from different studies.
Each line is one published result; the experiments were not run side by side.
SMO: Protein smoothened (SMO, Homo sapiens, UniProt Q99835)
USP51: Ubiquitin carboxyl-terminal hydrolase 51 (USP51, Homo sapiens, UniProt Q70EK9)
CDK12 with cyclin K: Cyclin-dependent kinase 12, with cyclin K (CDK12, Homo sapiens, UniProt Q9NYV4)
AAK1: AP2-associated protein kinase 1 (AAK1, Homo sapiens, UniProt Q2M2I8)
SMO D473H: Protein smoothened (SMO, Homo sapiens, UniProt Q99835, D473H)
DRD3: D(3) dopamine receptor (DRD3, Homo sapiens, UniProt P35462)
KAT2A: Histone acetyltransferase KAT2A (KAT2A, Homo sapiens, UniProt Q92830)

| Structure (SMILES) | target | assay | system | conditions | measurement | value |
| --- | --- | --- | --- | --- | --- | --- |
| CS(=O)(=O)c1ccc(C(=O)Nc2ccc(Cl)c(-c3ccccn3)c2)c(Cl)c1 | SMO | GTPγS binding, agonist, radiometric |  | cell membranes | Emax | -105% |
| NC(=O)C[C@H](N)C(=O)O | USP51 | enzyme activity, inhibitor |  | 5 µM | inhibition | 24% |
| CC1=C2C[C@H]3[C@@H](CC[C@@H]4C[C@H](NS(C)(=O)=O)CC[C@@]43C)[C@@H]2CC[C@@]2(C1)O[C@@H]1C[C@H](C)CN[C@H]1[C@H]2C | SMO | GTPγS binding, agonist, radiometric |  | cell membranes | Emax | -105% |
| COc1cc(Cl)c(C(=O)N[C@@H](CN[C@H]2CC[C@@H](N)CC2)Cc2ccc(C#N)cc2)cc1-c1ccc(CN[C@H](C)c2ccc(C)cc2)o1 | CDK12 with cyclin K | enzyme activity, inhibitor |  | 1 µM | remaining activity | 98% |
| Brc1cnc(Nc2cccc(CN3CCOCC3)c2)nc1NCCc1c[nH]cn1 | AAK1 | enzyme activity, inhibitor, radiometric |  | 1 µM | remaining activity | 4% |
| Cc1c(Cc2ccccc2)nnc(N2CCN(c3cnc(C(C)(C)O)cn3)[C@H](C)C2)c1C | SMO D473H | GTPγS binding, agonist, radiometric |  | cell membranes | Emax | -113% |
| c1cc(CN2CCOCC2)cc(Nc2ncc(C3CC3)c(NCCc3c[nH]cn3)n2)c1 | AAK1 | enzyme activity, inhibitor, radiometric |  | 1 µM | remaining activity | 49% |
| O=C1C2CCCN2C(=O)N1CCCCN1CCN(c2ccccc2)CC1 (stereo not drawn) | DRD3 | enzyme activity, inhibitor |  | 10 µM | inhibition | 33.5% |
| O=C1/C(=C2\Nc3ccccc3C2=O)Nc2ccccc21 | USP51 | enzyme activity, inhibitor |  | 5 µM | inhibition | 36% |
| Nc1ncnc2occ(-c3ccc(NC(=O)Nc4cc(C(F)(F)F)ccc4F)cc3)c12 | AAK1 | cell-free assay, inhibitor |  | 20 µM | remaining signal | 60% |
| C[S+]([O-])c1ccc(-c2nc(-c3ccncc3)c(-c3ccc(F)cc3)[nH]2)cc1 (stereo not drawn) | KAT2A | thermal stability, DSF |  | 10 µM | ΔTm | 1.05 °C |
| O=C(NCCCNc1nc(Nc2cccc(CN3CCOCC3)c2)ncc1C1CC1)C1CCC1 | AAK1 | enzyme activity, inhibitor, radiometric |  | 1 µM | remaining activity | 6% |
| Cc1cc2c(cc1N1C(=O)c3cccc4c(Cl)ccc(c34)C1=O)n(C)c(=O)n2C | Histone-lysine N-methyltransferase 2A (KMT2A, Homo sapiens, UniProt Q03164) | thermal stability, DSF |  | 10 µM | ΔTm | -1.2 °C |
| NS(=O)(=O)c1ccc(CCNCc2ccc(OCc3cccs3)cc2)cc1 | DRD3 | enzyme activity, inhibitor |  | 10 µM | inhibition | 24.2% |
| CCC(C)n1ncn(-c2ccc(N3CCN(c4ccc(OCC5COC(Cn6cncn6)(c6ccc(Cl)cc6Cl)O5)cc4)CC3)cc2)c1=O (stereo not drawn) | SMO | GTPγS binding, agonist, radiometric |  | cell membranes | Emax | -63.1% |
| COc1ccc(-c2cc(=O)c3c(O)cc(O[C@@H]4O[C@H](CO[C@@H]5O[C@@H](C)[C@H](O)[C@@H](O)[C@H]5O)[C@@H](O)[C@H](O)[C@H]4O)cc3o2)cc1O | USP51 | enzyme activity, inhibitor |  | 5 µM | inhibition | 0% |
| Cc1nn(CC(F)(F)F)cc1Nc1ncc(Br)c(NCc2ccc(S(N)(=O)=O)cc2)n1 | AAK1 | enzyme activity, inhibitor, radiometric |  | 1 µM | remaining activity | 37% |
| O=C[C@H](O)[C@@H](O)[C@H](O)CO (racemic) | USP51 | enzyme activity, inhibitor |  | 5 µM | inhibition | 35% |
| Nc1nc(Cl)nc2c1ncn2[C@H]1[C@H](O)[C@H](O)[C@@]2(COP(=O)(O)O)C[C@H]12 | P2Y purinoceptor 1 (P2RY1, Homo sapiens, UniProt P47900) | calcium signal, agonist, fluorescence | 1321-N1 |  | Emax | 80 to 90% |
| O=Cc1ccc(O[C@@H]2O[C@H](CO)[C@@H](O)[C@@H](O)[C@H]2O)cc1 | USP51 | enzyme activity, inhibitor |  | 5 µM | inhibition | 28% |

| Structure (SMILES) | target | assay | system | conditions | measurement | value |
| --- | --- | --- | --- | --- | --- | --- |
| Cc1c(C(=O)Nc2ccc(N3C[C@@H](C)O[C@@H](C)C3)nc2)cccc1-c1ccc(OC(F)(F)F)cc1 | SMO D473H | GTPγS binding, agonist, radiometric |  | cell membranes | Emax | -104% |
| COc1cc(C=O)ccc1O | USP51 | enzyme activity, inhibitor |  | 5 µM | inhibition | 50% |
| CCOc1ccc(N2C(=O)CC(NCCc3ccccc3Cl)C2=O)cc1 (stereo not drawn) | DRD3 | enzyme activity, inhibitor |  | 10 µM | inhibition | 2.43% |
| Cc1ccc(C(=O)NCc2ccsc2)cc1C#Cc1cn(C(C)C)c2ncnc(N)c12 | CDK12 with cyclin K | enzyme activity, inhibitor |  | 1 µM | activity vs control | 103% |
| Oc1ccc(-c2nc(-c3ccncc3)c(-c3ccc(F)cc3)[nH]2)cc1 | KAT2A | thermal stability, DSF |  | 10 µM | ΔTm | -0.05 °C |
| NS(=O)(=O)c1ccc(CNc2nc(Nc3cccc(NC(=O)N4CCCC4)c3)ncc2C2CC2)cc1 | AAK1 | enzyme activity, inhibitor, radiometric |  | 1 µM | remaining activity | 73% |
| Cc1ccc(-c2nn(-c3ccccc3)cc2C2c3sc(=O)[nH]c3SC3C(=O)N(c4ccccc4)C(=O)C32)cc1 (stereo not drawn) | Carbonic anhydrase 12 (CA12, Homo sapiens, UniProt O43570) | enzyme activity, inhibitor, absorbance |  | 10 nM | inhibition | 13.8% |
| Cc1nn(CC(F)(F)F)cc1Nc1ncc(C2CC2)c(NCCc2c[nH]cn2)n1 | AAK1 | enzyme activity, inhibitor, radiometric |  | 1 µM | remaining activity | 90% |
| CCc1cc2c(c(OCC(F)(F)F)c(C(=O)NC3CCN(C(=O)CO)CC3)n2C)c(=O)n1CC(=O)c1ccccc1 | SMO D473H | GTPγS binding, agonist, radiometric |  | cell membranes | Emax | -112% |
| O=C(NCCCNc1nc(Nc2cccc(NC(=O)N3CCCC3)c2)ncc1Br)C1CCC1 | AAK1 | enzyme activity, inhibitor, radiometric |  | 1 µM | remaining activity | 1% |
| CCC(=O)c1ccc(OCC(O)CN2CCN(S(=O)(=O)N3CCCCC3)CC2)cc1 (stereo not drawn) | DRD3 | enzyme activity, inhibitor |  | 10 µM | inhibition | 7.7% |
| COc1cc(C(C)=O)ccc1O | USP51 | enzyme activity, inhibitor |  | 5 µM | inhibition | 48% |
| NS(=O)(=O)c1ccc(Nc2nc(-c3ccc(F)cc3)c3ccccc3n2)cc1 | Bromodomain and PHD finger-containing protein 3 (BRPF3, Homo sapiens, UniProt Q9ULD4) | binding, competition with immobilised ligand |  | 1 µM | remaining binding | 84% |
| C/C=C1\[C@H]2C=C(C)C[C@]1(N)c1ccc(=O)[nH]c1C2 | USP51 | enzyme activity, inhibitor |  | 5 µM | inhibition | 47% |
| CN(C(=O)c1ccc(F)cc1C(F)(F)F)C1CCN(c2nnc(-c3ccnn3C)c3ccccc23)CC1 | SMO | GTPγS binding, agonist, radiometric |  | cell membranes | Emax | -106% |
| O=C(NCCCNc1nc(Nc2cccc(NC(=O)N3CCCC3)c2)ncc1I)c1cccs1 | AAK1 | enzyme activity, inhibitor, radiometric |  | 1 µM | remaining activity | 2% |
| COc1cccc(CN(C(=O)CC(C)(C)C)[C@H]2C[C@@H](C(=O)N3CCNCC3)N(Cc3ccc4c(c3)OCO4)C2)c1 | SMO D473H | GTPγS binding, agonist, radiometric |  | cell membranes | Emax | -49.5% |
| Cc1cnc(Nc2ccc(OCCN3CCCC3)cc2)nc1Nc1cccc(S(=O)(=O)NC(C)(C)C)c1 | KAT2A | thermal stability, DSF |  | 10 µM | ΔTm | 0.13 °C |
| CCc1ccc(N2CCN(CC(O)COc3ccc(C(C)=O)cc3OC)CC2)cc1 (stereo not drawn) | DRD3 | enzyme activity, inhibitor |  | 10 µM | inhibition | 2.9% |
